A short description of series [1]: Genotoxicity in micronucleus (unknown origin).
The test system of series [2] is Salmonella typhimurium. In words: Mutagenic activity in Salmonella typhimurium by Ames test. Format: toxicity, organism-based. The settings on record: salmonella enterica subsp. enterica serovar typhimurium. (In general: The Ames test uses bacterial strains that need an amino acid and regain growth without it when mutated back.)
The target in series [3] is T1, hERG (KCNH2) (Homo sapiens, UniProt Q12809). In words: Inhibition of human ERG transfected in CHO cells at 10 uM by patch clamp assay relative to control. The settings on record: CHO cells transfected with human ERG. Format: cell-based. Summed up:
(§1)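 Whole-cell patch clamp on CHO cells stably transfected with the human ERG gene.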
(In patch-clamp work, channel activity is measured electrically.)

The target in series [4] is T1, hERG (KCNH2). In words: Inhibition of human ERG transfected in CHO cells at 1 uM by patch clamp assay relative to control. The settings on record: CHO cells transfected with human ERG. Format: cell-based. Summed up:
as §1

The target of series [5] is Cytochrome P450 3A4 (Homo sapiens, UniProt P08684). The series is described as follows: Inhibition of CYP3A4 (unknown origin). In kind it is ADME.
Cytochrome P450 3A4, sequence (P08684 whole entry): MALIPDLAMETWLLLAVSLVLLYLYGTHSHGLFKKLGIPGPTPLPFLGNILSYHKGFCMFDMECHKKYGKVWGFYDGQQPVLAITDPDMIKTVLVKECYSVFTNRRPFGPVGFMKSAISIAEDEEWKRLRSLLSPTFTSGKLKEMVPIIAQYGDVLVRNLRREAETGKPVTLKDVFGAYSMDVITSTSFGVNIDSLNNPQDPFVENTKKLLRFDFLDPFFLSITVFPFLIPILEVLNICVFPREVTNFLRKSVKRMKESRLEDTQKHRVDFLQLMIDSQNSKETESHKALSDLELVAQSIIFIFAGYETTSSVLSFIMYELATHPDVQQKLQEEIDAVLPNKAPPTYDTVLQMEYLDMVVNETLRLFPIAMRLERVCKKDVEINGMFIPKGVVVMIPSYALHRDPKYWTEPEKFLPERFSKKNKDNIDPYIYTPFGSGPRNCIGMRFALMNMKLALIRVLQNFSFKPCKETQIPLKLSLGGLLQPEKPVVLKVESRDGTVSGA
For series [6], the target named is Cytochrome P450 2C19 (Homo sapiens, UniProt P33261). The series is described as follows: Inhibition of CYP2C19 (unknown origin). In kind it is ADME.
Cytochrome P450 2C19, sequence (P33261 whole entry): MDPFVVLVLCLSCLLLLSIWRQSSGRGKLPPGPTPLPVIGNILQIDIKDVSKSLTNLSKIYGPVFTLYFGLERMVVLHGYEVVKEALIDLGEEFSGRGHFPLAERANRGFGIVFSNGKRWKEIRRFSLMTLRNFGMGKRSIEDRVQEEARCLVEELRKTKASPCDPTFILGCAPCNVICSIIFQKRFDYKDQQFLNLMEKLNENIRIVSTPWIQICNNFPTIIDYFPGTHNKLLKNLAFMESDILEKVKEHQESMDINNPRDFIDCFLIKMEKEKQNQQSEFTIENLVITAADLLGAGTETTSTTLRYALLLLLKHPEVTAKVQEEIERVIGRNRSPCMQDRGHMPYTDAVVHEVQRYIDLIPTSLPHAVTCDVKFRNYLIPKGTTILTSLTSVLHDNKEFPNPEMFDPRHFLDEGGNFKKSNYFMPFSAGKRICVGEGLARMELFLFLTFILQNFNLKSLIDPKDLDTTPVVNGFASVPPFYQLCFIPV
In series [7] the target is Cytochrome P450 2D6 (Homo sapiens, UniProt P10635). In words: Inhibition of CYP2D6 (unknown origin). In kind it is ADME.
Cytochrome P450 2D6, sequence (P10635 whole entry): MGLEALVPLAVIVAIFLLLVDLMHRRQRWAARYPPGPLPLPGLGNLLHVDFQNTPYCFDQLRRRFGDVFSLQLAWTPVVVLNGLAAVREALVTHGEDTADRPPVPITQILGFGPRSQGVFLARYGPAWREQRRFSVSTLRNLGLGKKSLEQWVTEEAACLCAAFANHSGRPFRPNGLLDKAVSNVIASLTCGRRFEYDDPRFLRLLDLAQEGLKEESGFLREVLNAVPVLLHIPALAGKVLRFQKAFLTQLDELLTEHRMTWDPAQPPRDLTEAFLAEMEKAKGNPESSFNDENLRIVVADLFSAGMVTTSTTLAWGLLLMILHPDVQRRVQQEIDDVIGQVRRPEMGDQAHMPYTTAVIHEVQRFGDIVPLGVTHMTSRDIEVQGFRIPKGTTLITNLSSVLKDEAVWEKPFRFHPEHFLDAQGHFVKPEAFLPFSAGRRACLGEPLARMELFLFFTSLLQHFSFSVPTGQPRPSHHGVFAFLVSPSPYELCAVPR
For series [8], the target named is Cytochrome P450 2C9 (Homo sapiens, UniProt P11712). The series is described as follows: Inhibition of CYP2C9 (unknown origin). In kind it is ADME.
Cytochrome P450 2C9, sequence (P11712 whole entry): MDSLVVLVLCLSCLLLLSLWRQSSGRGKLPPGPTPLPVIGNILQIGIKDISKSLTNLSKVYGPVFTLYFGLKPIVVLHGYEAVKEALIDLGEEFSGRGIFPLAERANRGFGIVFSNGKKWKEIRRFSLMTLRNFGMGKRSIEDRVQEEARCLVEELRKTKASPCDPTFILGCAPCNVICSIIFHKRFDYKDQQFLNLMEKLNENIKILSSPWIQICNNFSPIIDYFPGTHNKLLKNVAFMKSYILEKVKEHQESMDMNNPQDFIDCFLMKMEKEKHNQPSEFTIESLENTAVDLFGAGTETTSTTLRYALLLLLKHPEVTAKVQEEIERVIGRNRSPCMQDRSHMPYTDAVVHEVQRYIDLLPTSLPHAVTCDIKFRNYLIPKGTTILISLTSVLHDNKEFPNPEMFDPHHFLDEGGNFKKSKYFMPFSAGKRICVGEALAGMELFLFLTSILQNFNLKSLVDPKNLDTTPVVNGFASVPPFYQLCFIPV
Series [9] addresses T2, Cytochrome P450 2B6 (Homo sapiens, UniProt P20813).
T2 sequence (P20813 whole entry): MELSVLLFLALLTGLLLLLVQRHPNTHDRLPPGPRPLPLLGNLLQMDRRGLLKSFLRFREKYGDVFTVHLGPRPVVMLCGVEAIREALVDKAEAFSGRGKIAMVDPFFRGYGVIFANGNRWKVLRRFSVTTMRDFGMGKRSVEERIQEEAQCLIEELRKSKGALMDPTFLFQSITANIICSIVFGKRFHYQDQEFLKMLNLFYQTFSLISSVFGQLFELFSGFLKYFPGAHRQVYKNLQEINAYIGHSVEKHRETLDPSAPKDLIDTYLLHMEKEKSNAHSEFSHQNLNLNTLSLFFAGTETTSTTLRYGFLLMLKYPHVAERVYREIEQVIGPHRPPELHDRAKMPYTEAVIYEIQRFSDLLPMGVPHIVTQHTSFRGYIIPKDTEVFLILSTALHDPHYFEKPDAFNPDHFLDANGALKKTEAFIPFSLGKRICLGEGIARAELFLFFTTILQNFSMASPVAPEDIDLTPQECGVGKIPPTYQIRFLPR
The series is described as follows: Inhibition of CYP2B6 (unknown origin). In kind it is ADME.

The target in series [10] is T3, Cytochrome P450 1A2 (Homo sapiens, UniProt P05177).
T3 sequence (P05177 whole entry): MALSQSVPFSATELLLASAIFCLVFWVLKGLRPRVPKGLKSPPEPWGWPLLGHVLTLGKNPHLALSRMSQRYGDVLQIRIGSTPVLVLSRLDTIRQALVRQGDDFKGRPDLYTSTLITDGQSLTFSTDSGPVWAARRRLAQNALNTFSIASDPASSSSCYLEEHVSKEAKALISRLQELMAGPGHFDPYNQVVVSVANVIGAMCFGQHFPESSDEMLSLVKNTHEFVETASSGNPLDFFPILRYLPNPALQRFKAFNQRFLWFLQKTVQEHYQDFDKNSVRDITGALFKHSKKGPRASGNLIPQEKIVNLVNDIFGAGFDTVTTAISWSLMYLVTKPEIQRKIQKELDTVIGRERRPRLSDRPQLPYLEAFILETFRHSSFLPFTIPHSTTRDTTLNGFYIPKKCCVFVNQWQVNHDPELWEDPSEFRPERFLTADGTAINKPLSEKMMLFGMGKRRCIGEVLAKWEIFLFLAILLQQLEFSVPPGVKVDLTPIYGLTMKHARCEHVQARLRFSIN
The series is described as follows: Inhibition of CYP1A2 (unknown origin). Format: ADME.

A short description of series [11]: Drug metabolism in rat liver microsomes at 5 uM after 20 mins. In kind it is ADME, Microsome. The settings on record: read-out: Drug metabolism. In short, it runs like this:
(§2)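 Substrate at 5 µM incubated at 37 °C for 20 min with in-house liver microsome preparations (human, mouse or rat). Reported as the percentage of parent compound metabolized.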
For orientation: Liver microsomes are a subcellular fraction often used to study metabolism.

A short description of series [12]: Drug metabolism in human liver microsomes at 5 uM after 20 mins. In kind it is ADME, Microsome. The settings on record: read-out: Drug metabolism. In short, it runs like this:
as §2

Series [13] can be described thus: Drug metabolism in mouse liver microsomes at 5 uM after 20 mins. Format: ADME, Microsome. The settings on record: read-out: Drug metabolism. In short, it runs like this: as §2
In series [14] the target is Histamine H3 receptor (Rattus norvegicus, UniProt Q9QYN8). In words: Displacement of [3H]N-alpha-methylhistamine from recombinant rat histamine H3 receptor transfected in CHO cell membranes after 1 hr by scintillation counting analysis. The arrangement: species or system Membrane. In short, it runs like this:
(§3)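 Radioligand displacement of [3H]N-α-methylhistamine using membranes from CHO cells stably transfected with recombinant human or rat H3 receptor. Ki is presented as a range of multiple experiments (n ≥ 3).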

Series [15] addresses Histamine H3 receptor (Homo sapiens, UniProt Q9Y5N1). In words: Displacement of [3H]N-alpha-methylhistamine from recombinant human histamine H3 receptor transfected in CHO cell membranes after 1 hr by scintillation counting analysis. Summed up:
as §3

The inhibition is how much of the control response was suppressed. High values mean a strong effect, low ones a weak effect. In general, IC50 refers to the concentration needed to halve the response being measured. A low value points to greater potency. Broadly, the Ki is a measure of affinity in units of concentration, obtained from inhibition or displacement.

T1 sequence (Q12809 whole entry): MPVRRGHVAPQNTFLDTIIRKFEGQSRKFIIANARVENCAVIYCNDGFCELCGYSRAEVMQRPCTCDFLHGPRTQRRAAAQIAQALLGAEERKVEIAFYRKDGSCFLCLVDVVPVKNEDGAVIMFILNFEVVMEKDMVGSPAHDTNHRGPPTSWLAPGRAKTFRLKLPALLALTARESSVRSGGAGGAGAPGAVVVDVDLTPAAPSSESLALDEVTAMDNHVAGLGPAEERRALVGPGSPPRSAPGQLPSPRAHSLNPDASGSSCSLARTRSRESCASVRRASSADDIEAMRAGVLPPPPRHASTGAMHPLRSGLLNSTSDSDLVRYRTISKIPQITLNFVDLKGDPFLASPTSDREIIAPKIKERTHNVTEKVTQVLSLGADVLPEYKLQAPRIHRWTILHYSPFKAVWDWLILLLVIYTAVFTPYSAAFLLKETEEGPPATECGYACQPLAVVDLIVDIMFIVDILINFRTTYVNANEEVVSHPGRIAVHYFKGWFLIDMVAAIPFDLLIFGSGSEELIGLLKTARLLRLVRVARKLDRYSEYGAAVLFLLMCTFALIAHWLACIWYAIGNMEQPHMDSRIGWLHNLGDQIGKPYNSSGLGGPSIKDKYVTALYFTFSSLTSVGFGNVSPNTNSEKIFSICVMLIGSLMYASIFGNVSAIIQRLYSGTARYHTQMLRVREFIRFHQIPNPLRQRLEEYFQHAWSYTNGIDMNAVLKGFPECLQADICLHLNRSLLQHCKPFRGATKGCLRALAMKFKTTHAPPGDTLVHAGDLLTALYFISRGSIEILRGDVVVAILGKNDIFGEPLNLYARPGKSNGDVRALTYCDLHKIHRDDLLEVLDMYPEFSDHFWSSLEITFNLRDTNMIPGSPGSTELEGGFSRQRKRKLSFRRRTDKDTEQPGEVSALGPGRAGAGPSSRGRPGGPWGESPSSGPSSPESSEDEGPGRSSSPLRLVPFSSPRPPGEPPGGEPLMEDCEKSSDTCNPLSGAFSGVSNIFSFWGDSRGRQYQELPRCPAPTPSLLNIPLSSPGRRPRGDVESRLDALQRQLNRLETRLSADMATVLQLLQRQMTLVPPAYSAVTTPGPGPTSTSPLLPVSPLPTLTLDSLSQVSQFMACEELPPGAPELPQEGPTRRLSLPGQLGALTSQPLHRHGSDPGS
Histamine H3 receptor (Rattus norvegicus, UniProt Q9QYN8), sequence (Q9QYN8 whole entry): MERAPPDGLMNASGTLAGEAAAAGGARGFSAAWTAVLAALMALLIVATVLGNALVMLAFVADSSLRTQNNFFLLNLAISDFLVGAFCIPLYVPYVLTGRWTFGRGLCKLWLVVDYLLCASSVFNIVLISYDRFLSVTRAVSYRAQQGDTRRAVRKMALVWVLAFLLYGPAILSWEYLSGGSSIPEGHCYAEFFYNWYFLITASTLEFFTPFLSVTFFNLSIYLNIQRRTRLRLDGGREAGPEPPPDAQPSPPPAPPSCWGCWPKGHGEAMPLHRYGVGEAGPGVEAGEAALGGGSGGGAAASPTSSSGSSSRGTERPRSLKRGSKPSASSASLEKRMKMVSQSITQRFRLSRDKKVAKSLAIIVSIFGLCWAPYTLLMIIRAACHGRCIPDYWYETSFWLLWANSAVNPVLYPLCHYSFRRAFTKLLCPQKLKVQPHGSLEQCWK
Histamine H3 receptor (Homo sapiens, UniProt Q9Y5N1), sequence (Q9Y5N1 whole entry): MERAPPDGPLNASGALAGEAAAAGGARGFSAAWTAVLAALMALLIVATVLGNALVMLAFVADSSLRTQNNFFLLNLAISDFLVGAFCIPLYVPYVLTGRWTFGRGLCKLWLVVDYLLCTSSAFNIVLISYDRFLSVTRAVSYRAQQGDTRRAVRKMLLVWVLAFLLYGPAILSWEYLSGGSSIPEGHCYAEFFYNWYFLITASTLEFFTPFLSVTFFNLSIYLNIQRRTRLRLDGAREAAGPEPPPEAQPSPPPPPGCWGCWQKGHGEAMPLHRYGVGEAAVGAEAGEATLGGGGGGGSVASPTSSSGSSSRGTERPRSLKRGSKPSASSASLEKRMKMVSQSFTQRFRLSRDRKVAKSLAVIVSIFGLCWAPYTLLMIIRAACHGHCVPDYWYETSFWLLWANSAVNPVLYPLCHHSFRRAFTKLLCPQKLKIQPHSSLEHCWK

On to `Cc1cc(N2CC[C@H](N3CCC[C@H]3C)C2)ccc1NC(=O)c1cc(F)ccc1C`, for which the Activity entry in [1] and in series [2] was “Non-toxic” each time. In addition, 10 µM produced 84.3% inhibition in series [3]. In series [4], this molecule showed an inhibition at 1 µM of 43%. The half-maximal inhibitory concentration (IC50) in [5], in series [6], in [7], in series [8], in series [9] and in series [10] was more than 30 µM in each case. Besides, the metabolised at 20 min, 5 µM in series [11] came to 60%; in series [12], 7%; in [13] it was 29%. Also, the Ki in series [14] stood at 0.093 µM; in series [15] it was 0.82 µM.

The record behind these values is ChEMBL document CHEMBL2401654, “Synthesis, characterization, and biological assessment of the four stereoisomers of the H(3) receptor antagonist 5-fluoro-2-methyl-N-[2-methyl-4-(2-methyl[1,3']bipyrrolidinyl-1'-yl)phenyl]benzamide” (Bioorg Med Chem Lett, 2013).
